Here are results for 5 molecules from ChEMBL document CHEMBL2040708, “Rational design, synthesis, and pharmacological properties of pyranochalcone derivatives as potent anti-inflammatory agents” (Eur J Med Chem, 2012).

Each structure is given as a SMILES string. The source made the active and inactive calls. No cut-off for these calls is given here.

Test [1] addresses T1, Nitric oxide synthase, inducible (Mus musculus, UniProt P29477).
T1 sequence (P29477 whole entry): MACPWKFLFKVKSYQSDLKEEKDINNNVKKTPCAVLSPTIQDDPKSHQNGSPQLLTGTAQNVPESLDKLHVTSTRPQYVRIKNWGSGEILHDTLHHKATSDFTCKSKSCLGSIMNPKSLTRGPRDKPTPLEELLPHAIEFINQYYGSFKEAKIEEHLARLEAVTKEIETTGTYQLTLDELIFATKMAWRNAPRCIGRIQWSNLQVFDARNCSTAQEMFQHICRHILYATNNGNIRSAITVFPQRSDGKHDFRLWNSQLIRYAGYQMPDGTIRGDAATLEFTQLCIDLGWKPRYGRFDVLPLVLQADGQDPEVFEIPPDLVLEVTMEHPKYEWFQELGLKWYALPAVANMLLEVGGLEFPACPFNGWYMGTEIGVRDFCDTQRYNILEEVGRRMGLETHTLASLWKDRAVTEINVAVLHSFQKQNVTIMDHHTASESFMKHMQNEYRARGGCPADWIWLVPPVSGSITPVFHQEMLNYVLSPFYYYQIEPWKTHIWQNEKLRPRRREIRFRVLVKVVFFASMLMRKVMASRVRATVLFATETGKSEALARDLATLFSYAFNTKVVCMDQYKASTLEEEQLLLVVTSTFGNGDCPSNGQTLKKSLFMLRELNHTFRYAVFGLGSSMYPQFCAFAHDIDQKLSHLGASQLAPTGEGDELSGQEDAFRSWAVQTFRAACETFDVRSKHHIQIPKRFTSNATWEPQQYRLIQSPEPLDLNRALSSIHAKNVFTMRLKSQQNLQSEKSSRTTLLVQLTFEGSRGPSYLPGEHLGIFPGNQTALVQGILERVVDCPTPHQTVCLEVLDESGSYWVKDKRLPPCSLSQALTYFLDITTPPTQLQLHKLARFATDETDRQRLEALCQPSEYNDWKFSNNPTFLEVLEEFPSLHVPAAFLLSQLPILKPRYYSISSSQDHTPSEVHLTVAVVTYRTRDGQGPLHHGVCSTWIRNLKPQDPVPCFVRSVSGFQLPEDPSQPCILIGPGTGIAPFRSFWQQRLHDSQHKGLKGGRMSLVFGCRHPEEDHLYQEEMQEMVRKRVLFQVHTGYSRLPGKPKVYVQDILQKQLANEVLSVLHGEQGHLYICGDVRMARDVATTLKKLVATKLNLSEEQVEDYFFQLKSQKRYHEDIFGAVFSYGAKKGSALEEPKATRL
Put plainly: Inhibition of iNOS in mouse RAW264.7 cells assessed as inhibition of LPS-induced nitric oxide production for 2 hrs by DAF-FMDA dye based fluorometric assay. Format: cell-based.

Test [2] relates to RAW264.7. Kind of test: Cytotoxicity against mouse RAW264.7 cells after 24 hrs by MTT assay in the absence of LPS. Format: cell-based. The conditions noted are these: RAW264.7, 24 h. The method in brief:
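RAW264.7 cells at 5 × 10⁴/well, exposed to a range of concentrations in serum-free medium for 24 h. MTT (5 mg/mL in saline) added for a further 4 h, formazan dissolved in DMSO, absorbance read at 540 nm. Viability expressed relative to the blank control.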
Background: Tetrazolium dyes change colour on reduction, which living cells bring about.

Test [3] deals with RAW264.7. Put plainly: Cytotoxicity against mouse RAW264.7 cells after 24 hrs by MTT assay in the presence of LPS. Format: cell-based. The conditions noted are these: RAW264.7, 24 h.
Test [4] has as its system Mus musculus. Kind of test: Antiinflammatory activity in ICR mouse assessed as decrease in carrageenan-induced paw edema at 10 mg/kg, ip administered 30 mins prior to carrageenan-challenge measured at 4 hrs relative to vehicle treated control. Format: functional. As to conditions: route intraperitoneal. The method in brief:
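Male ICR mice dosed i.p. 30 min before subplantar injection of freshly prepared 1% carrageenan suspension into the right hind paw. Footpad thickness measured with a gauge caliper at 1, 2, 3, 4 and 5 h. Inhibition calculated from increase in paw thickness versus the control group; mean (SEM), n = 5.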
(In general: The carrageenan paw model is a standard test of acute inflammation.)

Test [5] deals with Rattus norvegicus. Kind of test: Antiarthritic activity in Lewis rat adjuvant-induced arthritis model assessed as decrease in complete Freund's adjuvant-induced arthritis administered daily oral doses for 14 days post inflammation development signs. Format: functional, organism-based. The essentials:
(§1)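 Male Lewis rats, 12 weeks old, six per group, injected with CFA at the tail base. Vehicle (2% Tween 80/0.5% methylcellulose) given orally for 7 d until full joint inflammation, then randomized and dosed orally daily for 14 d at 10 or 25 mg/kg. Arthritis scored daily on hind paw erythema, swelling, joint tenderness, movement and posture. Body weight tracked; means ± S.E.M.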

The test system of test [6] is Rattus norvegicus. Put plainly: Antiarthritic activity in Lewis rat adjuvant-induced arthritis model assessed as decrease in complete Freund's adjuvant-induced weight loss administered daily oral doses for 14 days post inflammation development signs. Type of test: functional, organism-based. The essentials: as §1
Test [7] deals with Rattus norvegicus. Kind of test: Antiarthritic activity in Lewis rat adjuvant-induced arthritis model assessed as decrease in complete Freund's adjuvant-induced suppression of histopathological changes at 25 mg/kg/day, po for 14 days post inflammation development signs by Hematoxylin and eosin staining. Format: functional, organism-based. The essentials: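 CFA-induced arthritis in male Lewis rats, dosed orally each day for 14 d after a 7 d vehicle lead-in. Animals sacrificed, foot pads fixed in neutral buffered formal saline and embedded in paraffin. 5 µm sections stained with H&E and examined under the microscope.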

What is called IC50 is the midpoint of a concentration-inhibition curve. Usually inhibition in vivo stands for the relative decrease from the control value, in per cent. Regarding `COc1ccc(/C=C/C(=O)c2ccc3c(c2O)C=CC(C)(C)O3)cc1OC`, the IC50 was 7.9 µM in test [1], over 80 µM in test [2] and over 80 µM in test [3]. Further, the inhibition in vivo at 10 mg/kg in test [4] came to 52.4%. Besides, the inhibition result in test [5] was “Dose-dependent effect”. Further, the inhibition result in test [6] and in test [7] was “Active” throughout.

As to `CC1(C)C=Cc2c(ccc(C(=O)/C=C/c3ccc(Br)cc3)c2O)O1`, the IC50 was 17.8 µM in test [1], over 80 µM in test [2] and over 80 µM in test [3]. Besides, the inhibition in vivo at 10 mg/kg in test [4] is 27.6%.

`COc1ccc2c(c1)c(CC(=O)O)c(C)n2C(=O)c1ccc(Cl)cc1` [INDOMETHACIN]: the IC50 in test [1] is 20 µM; in test [2], over 80 µM; in test [3], over 80 µM. In test [4], the inhibition in vivo at 10 mg/kg amounted to 45.8%.

With `COc1cc(/C=C/C(=O)c2ccc3c(c2O)C=CC(C)(C)O3)cc(OC)c1OC`, the IC50 in test [1] is 6.2 µM; in test [2] it was over 80 µM; in test [3] it was over 80 µM. Moreover, in test [4], the inhibition in vivo at 10 mg/kg turned out to be 34.4%.

For `CC1(C)C=Cc2c(ccc(C(=O)/C=C/c3cccc(F)c3)c2O)O1`, the IC50 in test [1] is 5.4 µM; in test [2] it was over 80 µM; in test [3], over 80 µM. In addition, the inhibition in vivo at 10 mg/kg in test [4] came out at 9%.
